Published values gathered from unrelated publications.
Lines come from different studies, so protocols differ.
Target: Serine/threonine-protein kinase BRSK1 (BRSK1, Homo sapiens, UniProt Q8TDC3)
One construct used (Q8TDC3 1-778): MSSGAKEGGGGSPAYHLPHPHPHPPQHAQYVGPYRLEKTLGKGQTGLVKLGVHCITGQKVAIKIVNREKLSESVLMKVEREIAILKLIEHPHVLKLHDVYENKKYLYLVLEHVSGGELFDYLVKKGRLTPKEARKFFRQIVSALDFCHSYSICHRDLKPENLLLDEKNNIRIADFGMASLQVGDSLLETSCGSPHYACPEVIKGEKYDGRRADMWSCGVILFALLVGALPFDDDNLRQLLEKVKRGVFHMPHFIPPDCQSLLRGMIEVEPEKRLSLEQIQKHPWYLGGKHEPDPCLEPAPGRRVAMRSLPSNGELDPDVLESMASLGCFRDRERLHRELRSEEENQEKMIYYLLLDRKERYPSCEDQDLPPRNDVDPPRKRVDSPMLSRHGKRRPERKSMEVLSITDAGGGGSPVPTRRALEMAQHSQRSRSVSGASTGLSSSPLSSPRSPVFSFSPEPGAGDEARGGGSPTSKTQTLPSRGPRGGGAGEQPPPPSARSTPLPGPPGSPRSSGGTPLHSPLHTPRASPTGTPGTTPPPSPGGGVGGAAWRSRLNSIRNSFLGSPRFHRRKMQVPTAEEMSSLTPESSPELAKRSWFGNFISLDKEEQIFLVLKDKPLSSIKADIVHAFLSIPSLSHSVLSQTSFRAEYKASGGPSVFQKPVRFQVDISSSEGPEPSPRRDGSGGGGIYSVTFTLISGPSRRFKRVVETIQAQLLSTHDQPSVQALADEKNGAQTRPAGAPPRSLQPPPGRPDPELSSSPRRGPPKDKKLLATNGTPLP

Structure (SMILES)	test	conditions	quantity	result
O=C1Nc2ccc(Cl)cc2C1=Cc1cc(Cl)c(O)c(Cl)c1	cell-free assay	0.5 µM	remaining signal	81.3%
Cn1c(=O)n(-c2ccc(C(C)(C)C#N)cc2)c2c3cc(-c4cnc5ccccc5c4)ccc3ncc21	enzyme activity, inhibitor	10 µM	remaining activity	85%
CCCOc1ccc(OC)c(F)c1C(=O)c1ccc(C(=O)N[C@@H]2CNC[C@H]2NC(=O)c2ccc3[nH]ncc3c2)cc1	enzyme activity, inhibitor	10 µM	remaining activity	40%
CC(C)(O)[C@H]1CC[C@H](Nc2ccc3ncc(-c4cccc(C(F)(F)F)c4)n3n2)CC1	enzyme activity, inhibitor	1 µM	remaining activity	98.1%
CCCS(=O)(=O)Nc1ccc(F)c(C(=O)c2c[nH]c3ncc(-c4ccc(Cl)cc4)cc23)c1F	enzyme activity, inhibitor	1 µM	inhibition	< 10%
Cc1cc(C)c(-n2ccn3nc(-c4cccnc4)cc23)cc1NC(=O)c1cc(C#N)cc(S(F)(F)(F)(F)F)c1	cell-free assay, competition with immobilised ligand	0.1 µM	remaining binding	84%
COc1cc(/C=C/C(=O)CC(=O)/C=C/c2ccc(O)c(OC)c2)ccc1O	enzyme activity, inhibitor	1 µM	activity vs control	92%
CC/C(=N\NC(=O)NCc1cccc(O)c1)c1ccc(O)c(C)c1O	enzyme activity, inhibitor	0.1 µM	inhibition	1.7%
CCN(CC)CCNC(=O)c1c(C)[nH]c(/C=C2\C(=O)Nc3ccc(F)cc32)c1C	enzyme activity, inhibitor	0.3 µM	inhibition	27%
Nc1ncnc2occ(-c3ccc(NC(=O)Nc4cc(C(F)(F)F)ccc4F)cc3)c12	cell-free assay, inhibitor	20 µM	remaining signal	8.4%
N[C@@H]1CCN(c2nccc(-c3cnn4ncccc34)n2)C1	binding	1 µM	remaining binding	100%
CC(C)(C)c1nc(-c2cccc(NS(=O)(=O)c3c(F)cccc3F)c2F)c(-c2ccnc(N)n2)s1	enzyme activity, inhibitor, radiometric	1 µM	remaining activity	105%
CCc1ccccc1C(=O)Nc1n[nH]c2c(C)c(F)c(C3C(C#N)=C(C)N(C)C(C)=C3C#N)cc12	cell-free assay, competition with immobilised ligand	1 µM	remaining binding	55%
Cc1ccc(Nc2nccc(N(C)c3ccc4c(C)n(C)nc4c3)n2)cc1S(N)(=O)=O	enzyme activity, inhibitor	10 µM	inhibition	36%
CCCCN(CCCC)C(=O)CN1C[C@@H](c2cc(OC)c3c(c2)OCO3)[C@H](C(=O)O)[C@H]1CC(C)(C)CCC	cell-free assay, competition with immobilised ligand	1 µM	remaining binding	88.9%
CNC(=O)c1cc(Oc2ccc(NC(=O)Nc3ccc(Cl)c(C(F)(F)F)c3)cc2)ccn1	enzyme activity, inhibitor	0.3 µM	inhibition	17%
COc1cc2ncnc(Nc3ccc(Oc4ccccc4)cc3C)c2cc1OC	enzyme activity, inhibitor	1 µM	inhibition	1%
CC(=O)N1CCC(c2ccc(C(=O)NC(=N)N)cc2C(F)(F)F)CC1	cell-free assay, competition with immobilised ligand	1 µM	remaining binding	87%
O=C(Nc1cnn(-c2csc(C(=O)NC3COC3)c2)c1)Nc1c(F)cccc1Cl	enzyme activity, inhibitor	5 µM	remaining activity	99.4%
CN([C@@H]1CCc2c(CC(=O)O)c3ccccc3n2C1)S(=O)(=O)c1ccc(F)cc1	cell-free assay, competition with immobilised ligand	1 µM	remaining binding	100%
CN1CC(Oc2cnc(C#N)cc2-c2ccn3nc(NC(=O)C4CC4)cc3c2)C1	enzyme activity, inhibitor	1 µM	inhibition	6%
C[C@H](c1ccnc(Nc2nc3ccc(-c4cc(N(C)C)ncn4)cc3[nH]2)c1)N1CCN(C(=O)CC(F)(F)F)CC1	cell-free assay, competition with immobilised ligand	0.1 µM	remaining binding	100%
COc1cc2ncnc(Nc3ccc(F)c(Cl)c3)c2cc1OCCCN1CCOCC1	cell-free assay	0.5 µM	remaining signal	92.5%
CCC(=N\O)/C(C)=C/c1ccc(F)cc1	cell-free assay, competition with immobilised ligand	1 µM	remaining binding	100%
N#CCCc1ccc2c(c1)-c1[nH]c3ccc([N+](=O)[O-])cc3c1CC(=O)N2	cell-free assay	0.5 µM	remaining signal	46.8%
CN(C)C(=O)Cn1cc(-c2nc(C3(c4ccc(-c5cnc(N)nc5)cc4)CC3)no2)cn1	cell-free assay, competition with immobilised ligand	1 µM	remaining binding	93%
FC(F)(F)Oc1cccc(-c2cnc3ccc(-c4ccncc4)nn23)c1	enzyme activity, inhibitor, radiometric	5 µM	activity vs control	82%
